In article PMC7238799 (Pulmonary Circulation, 2020):

Legend:
Single ascending dose = assay type: in vivo, human; conditions: for Tmax / AUC(0-inf) / AUC(0-t) / Cmax: both, human, plasma, po
In short: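 Healthy subjects received one oral immediate-release capsule dose of test compound (30–200 µg) or placebo, with food withheld 1 h after dosing. K₂EDTA blood was drawn pre-dose, at 0.25–120 h, then every 24 h through Day 14. Samples were chilled, centrifuged and frozen at –20 ℃. Plasma was assayed by LC-MS/MS (0.03–15.0 ng/mL). Noncompartmental, linear-trapezoidal parameters are reported as mean (SD), with Tmax as median (min–max).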

[1] = system: prostacyclin (IP) receptor; conditions: cited from earlier work
healthy subjects = experiment: Multiple ascending dose; assay type: in vivo, human; conditions: for Abdominal distention, subjects (%) / Abdominal pain, subjects (%) / Acne, subjects (%) / Application site dermatitis, subjects (%) / Arthralgia, subjects (%) / Asthenia, subjects (%) / Back pain, subjects (%) / Chapped lips, subjects (%) / Chest pain, subjects (%) / Chromaturia, subjects (%) / Constipation, subjects (%) / Decreased appetite, subjects (%) / Dermatitis contact, subjects (%) / Diarrhea, subjects (%) / Dizziness, subjects (%) / Dry mouth, subjects (%) / Eructation, subjects (%) / Fatigue, subjects (%) / Feeling hot, subjects (%) / Flatulence, subjects (%) / Flushing, subjects (%) / Headache, subjects (%) / Hordeolum, subjects (%) / Muscle tightness, subjects (%) / Muscular weakness, subjects (%) / Myalgia, subjects (%) / Nausea, subjects (%) / Non-cardiac chest pain, subjects (%) / Number of AEs reported / Ocular hyperemia, subjects (%) / Oropharyngeal pain, subjects (%) / Pain in extremity, subjects (%) / Pain in jaw, subjects (%) / Palpitations, subjects (%) / Paraesthesia, subjects (%) / Pruritus, subjects (%) / Restless leg syndrome, subjects (%) / Somnolence, subjects (%) / Total (%) subjects with at least one AE / Total (%) subjects with at least one SAE / Tremor, subjects (%) / Vomiting, subjects (%): all dose levels, n = 20
In short: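 Subjects on test compound or placebo were domiciled up to 31 days (QD Cohorts 1–2) or 34 days (BID Cohort 3), with a 48-h drug-free follow-up. Monitoring at multiple time points covered adverse events, vital signs, 12-lead ECG with intensive ECG monitoring in all cohorts, and safety labs (serum chemistry, hematology, urinalysis). Data were summarized descriptively by treatment group.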

[2] = cited from earlier work
plasma protein = conditions: animals and humans; cited from earlier work

O=C(O)COC[C@H]1CC[C@H](COC(=O)N(c2ccccc2)c2ccc(Cl)cc2)CC1 [ralinepag]
Tmax (Single ascending dose): 1 to 1.5 h
AUC(0-inf) (Single ascending dose; 30 ug): 17.3 ng·h/mL
AUC(0-t) (Single ascending dose; 30 ug): 15.9 ng·h/mL
Cmax (Single ascending dose; 30 ug): 0.949 ng/mL
Tmax (Single ascending dose; 30 ug): 1 h
AUC(0-inf) (Single ascending dose; 50 ug): 22.8 ng·h/mL
AUC(0-t) (Single ascending dose; 50 ug): 21.5 ng·h/mL
Cmax (Single ascending dose; 50 ug): 1.49 ng/mL
Tmax (Single ascending dose; 50 ug): 1.25 h
AUC(0-inf) (Single ascending dose; 100 ug): 42.6 ng·h/mL
AUC(0-t) (Single ascending dose; 100 ug): 41.2 ng·h/mL
Cmax (Single ascending dose; 100 ug): 2.65 ng/mL
Tmax (Single ascending dose; 100 ug): 1.5 h
AUC(0-inf) (Single ascending dose; 200 ug): 103 ng·h/mL
AUC(0-t) (Single ascending dose; 200 ug): 101 ng·h/mL
Cmax (Single ascending dose; 200 ug): 6.17 ng/mL
Tmax (Single ascending dose; 200 ug): 1.25 h
Dose proportionality of Cmax and AUC (Single ascending dose; single doses from 30 to 200 µg): approximately dose proportional
Maximal cAMP stimulation (efficacy percentage relative to iloprost) [1]: 67%
Type of IP receptor agonism [1]: strong partial agonist
Functional potency relative to ACT-333679 ([1]; greater potency than selexipag active metabolite): 6–8 fold
Abdominal distention, subjects (%) (healthy subjects; Cohort 3, BID): 0
Abdominal pain, subjects (%) (healthy subjects; Cohort 3, BID): 4 (20%)
Acne, subjects (%) (healthy subjects; Cohort 3, BID): 2 (10%)
Application site dermatitis, subjects (%) (healthy subjects; Cohort 3, BID): 0
Arthralgia, subjects (%) (healthy subjects; Cohort 3, BID): 9 (45%)
Asthenia, subjects (%) (healthy subjects; Cohort 3, BID): 0
Back pain, subjects (%) (healthy subjects; Cohort 3, BID): 2 (10%)
Chapped lips, subjects (%) (healthy subjects; Cohort 3, BID): 2 (10%)
Chest pain, subjects (%) (healthy subjects; Cohort 3, BID): 1 (5%)
Chromaturia, subjects (%) (healthy subjects; Cohort 3, BID): 2 (10%)
Constipation, subjects (%) (healthy subjects; Cohort 3, BID): 1 (5%)
Decreased appetite, subjects (%) (healthy subjects; Cohort 3, BID): 1 (5.0%)
Dermatitis contact, subjects (%) (healthy subjects; Cohort 3, BID): 2 (10%)
Diarrhea, subjects (%) (healthy subjects; Cohort 3, BID): 7 (35%)
Dizziness, subjects (%) (healthy subjects; Cohort 3, BID): 9 (45%)
Dry mouth, subjects (%) (healthy subjects; Cohort 3, BID): 2 (10%)
Eructation, subjects (%) (healthy subjects; Cohort 3, BID): 0
Fatigue, subjects (%) (healthy subjects; Cohort 3, BID): 3 (15%)
Feeling hot, subjects (%) (healthy subjects; Cohort 3, BID): 2 (10%)
Flatulence, subjects (%) (healthy subjects; Cohort 3, BID): 0
Flushing, subjects (%) (healthy subjects; Cohort 3, BID): 3 (15%)
Headache, subjects (%) (healthy subjects; Cohort 3, BID): 17 (85%)
Hordeolum, subjects (%) (healthy subjects; Cohort 3, BID): 0
Muscle tightness, subjects (%) (healthy subjects; Cohort 3, BID): 2 (10%)
Muscular weakness, subjects (%) (healthy subjects; Cohort 3, BID): 2 (10%)
Myalgia, subjects (%) (healthy subjects; Cohort 3, BID): 9 (45%)
Nausea, subjects (%) (healthy subjects; Cohort 3, BID): 9 (45%)
Non-cardiac chest pain, subjects (%) (healthy subjects; Cohort 3, BID): 0
Number of AEs reported (healthy subjects; Cohort 3, BID): 196
Ocular hyperemia, subjects (%) (healthy subjects; Cohort 3, BID): 3 (15%)
Oropharyngeal pain, subjects (%) (healthy subjects; Cohort 3, BID): 1 (5%)
Pain in extremity, subjects (%) (healthy subjects; Cohort 3, BID): 0
Pain in jaw, subjects (%) (healthy subjects; Cohort 3, BID): 13 (65%)
Palpitations, subjects (%) (healthy subjects; Cohort 3, BID): 5 (25%)
Paraesthesia, subjects (%) (healthy subjects; Cohort 3, BID): 4 (20%)
Pruritus, subjects (%) (healthy subjects; Cohort 3, BID): 2 (10%)
Restless leg syndrome, subjects (%) (healthy subjects; Cohort 3, BID): 2 (10%)
Somnolence, subjects (%) (healthy subjects; Cohort 3, BID): 2 (10%)
Total (%) subjects with at least one AE (healthy subjects; Cohort 3, BID): 19 (95.0%)
Total (%) subjects with at least one SAE (healthy subjects; Cohort 3, BID): 0 (0%)
Tremor, subjects (%) (healthy subjects; Cohort 3, BID): 1 (5.0%)
Vomiting, subjects (%) (healthy subjects; Cohort 3, BID): 3 (15%)
Abdominal distention, subjects (%) (healthy subjects; Cohorts 1 and 2, QD): 2 (10%)
Abdominal pain, subjects (%) (healthy subjects; Cohorts 1 and 2, QD): 6 (30%)
Acne, subjects (%) (healthy subjects; Cohorts 1 and 2, QD): 0
Application site dermatitis, subjects (%) (healthy subjects; Cohorts 1 and 2, QD): 6 (30%)
Arthralgia, subjects (%) (healthy subjects; Cohorts 1 and 2, QD): 0
Asthenia, subjects (%) (healthy subjects; Cohorts 1 and 2, QD): 2 (10%)
Back pain, subjects (%) (healthy subjects; Cohorts 1 and 2, QD): 1 (5%)
Chapped lips, subjects (%) (healthy subjects; Cohorts 1 and 2, QD): 0
Chest pain, subjects (%) (healthy subjects; Cohorts 1 and 2, QD): 1 (5%)
Chromaturia, subjects (%) (healthy subjects; Cohorts 1 and 2, QD): 0
Constipation, subjects (%) (healthy subjects; Cohorts 1 and 2, QD): 6 (30%)
Decreased appetite, subjects (%) (healthy subjects; Cohorts 1 and 2, QD): 4 (20%)
Dermatitis contact, subjects (%) (healthy subjects; Cohorts 1 and 2, QD): 0
Diarrhea, subjects (%) (healthy subjects; Cohorts 1 and 2, QD): 5 (25%)
Dizziness, subjects (%) (healthy subjects; Cohorts 1 and 2, QD): 5 (25%)
Dry mouth, subjects (%) (healthy subjects; Cohorts 1 and 2, QD): 0
Eructation, subjects (%) (healthy subjects; Cohorts 1 and 2, QD): 3 (15%)
Fatigue, subjects (%) (healthy subjects; Cohorts 1 and 2, QD): 2 (10%)
Feeling hot, subjects (%) (healthy subjects; Cohorts 1 and 2, QD): 2 (10%)
Flatulence, subjects (%) (healthy subjects; Cohorts 1 and 2, QD): 2 (10%)
Flushing, subjects (%) (healthy subjects; Cohorts 1 and 2, QD): 7(35%)
Headache, subjects (%) (healthy subjects; Cohorts 1 and 2, QD): 19 (95%)
Hordeolum, subjects (%) (healthy subjects; Cohorts 1 and 2, QD): 3 (15%)
Muscle tightness, subjects (%) (healthy subjects; Cohorts 1 and 2, QD): 0
Muscular weakness, subjects (%) (healthy subjects; Cohorts 1 and 2, QD): 1 (5%)
Myalgia, subjects (%) (healthy subjects; Cohorts 1 and 2, QD): 6 (30%)
Nausea, subjects (%) (healthy subjects; Cohorts 1 and 2, QD): 17 (85%)
Non-cardiac chest pain, subjects (%) (healthy subjects; Cohorts 1 and 2, QD): 2 (10%)
Number of AEs reported (healthy subjects; Cohorts 1 and 2, QD): 230
Ocular hyperemia, subjects (%) (healthy subjects; Cohorts 1 and 2, QD): 0
Oropharyngeal pain, subjects (%) (healthy subjects; Cohorts 1 and 2, QD): 2(10%)
Pain in extremity, subjects (%) (healthy subjects; Cohorts 1 and 2, QD): 3 (15%)
Pain in jaw, subjects (%) (healthy subjects; Cohorts 1 and 2, QD): 13 (65%)
Palpitations, subjects (%) (healthy subjects; Cohorts 1 and 2, QD): 4 (20%)
Paraesthesia, subjects (%) (healthy subjects; Cohorts 1 and 2, QD): 1 (5%)
Pruritus, subjects (%) (healthy subjects; Cohorts 1 and 2, QD): 1 (5.0%)
Restless leg syndrome, subjects (%) (healthy subjects; Cohorts 1 and 2, QD): 1 (5%)
Somnolence, subjects (%) (healthy subjects; Cohorts 1 and 2, QD): 3 (15%)
Total (%) subjects with at least one AE (healthy subjects; Cohorts 1 and 2, QD): 20 (100%)
Total (%) subjects with at least one SAE (healthy subjects; Cohorts 1 and 2, QD): 1 (5.0%)
Tremor, subjects (%) (healthy subjects; Cohorts 1 and 2, QD): 2 (10%)
Vomiting, subjects (%) (healthy subjects; Cohorts 1 and 2, QD): 12 (60%)
Subjects withdrawn from the study due to AEs (healthy subjects; Cohorts 1 and 2, receiving ralinepag): three
Tolerability versus dose (healthy subjects; QD (up to 400 µg) or BID (up to 70 µg) dosing): tolerability decreasing with increasing dose
QT prolongation (12-lead Holter ECG, high-precision QT analysis) (healthy subjects; QD and BID dose ranges evaluated): not likely to be associated with QT prolongation
Serious adverse event (healthy subjects; one subject, 50 µg QD, Cohort 2, possibly related to study medication): SAE of atrial fibrillation considered moderate in intensity
Enterohepatic recirculation ([2]; animals): observed
Oral bioavailability ([2]; mouse, rat, dog, and monkey): moderate to high
Plasma protein binding (plasma protein): ~99%
